Laboratory results: article PMC6544531 (Nature chemistry, 2019)
“Also recorded” adds a separate entry of the source.

Key:
[1] = tested on: farnesylated substrates (YnF labeling) in EA.hy926 cells; assay type: cell-based, human; conditions: for mean in-cell IC50 response (YnF labeling of farnesylated substrates): 10 µM YnF, 1 h inhibitor pre-incubation + 8 h
Procedure, shortened: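 EA.hy926 endothelial cells labeled with alkyne prenyl probe alongside increasing concentrations of prenyl transferase inhibitor. Lysates were spiked with a heavy SILAC standard, a lysate dual-labeled with 13C615N4-Arg/13C615N2-Lys (R10K8) plus the same probe. Probe-labeled proteins were quantified against this standard by spike-in SILAC chemical proteomics, giving dose-response curves per farnesylated substrate.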

EA.hy926 cells = assay: Cell toxicity observed during cell treatment; assay type: cell-based, human; conditions: data not shown
FTase = FTase (Rattus norvegicus, UniProt Q02293+Q04631); conditions: read-out: IC50 (weak FTI); cited from earlier work
FTase, sequence (Q02293 whole entry, one chain of several): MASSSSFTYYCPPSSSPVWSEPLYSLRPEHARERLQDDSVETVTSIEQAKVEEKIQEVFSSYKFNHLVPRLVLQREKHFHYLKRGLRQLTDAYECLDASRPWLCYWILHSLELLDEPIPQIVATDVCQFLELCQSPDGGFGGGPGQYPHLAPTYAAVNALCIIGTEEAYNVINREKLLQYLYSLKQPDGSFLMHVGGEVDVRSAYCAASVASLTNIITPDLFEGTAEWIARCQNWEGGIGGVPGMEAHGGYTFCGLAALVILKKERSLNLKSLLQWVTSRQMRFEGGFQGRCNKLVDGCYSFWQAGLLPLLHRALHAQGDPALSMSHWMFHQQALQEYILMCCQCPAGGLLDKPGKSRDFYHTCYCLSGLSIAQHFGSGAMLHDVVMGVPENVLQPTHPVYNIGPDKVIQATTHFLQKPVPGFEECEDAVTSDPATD

[2] = tested on: YnGG labeling of farnesylated substrates in EA.hy926 cells; assay type: cell-based, human
Procedure, shortened: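 Human EA.hy926 cells given an FTase inhibitor over a range of concentrations and labeled with YnF or YnGG in parallel. Probe incorporation was quantified proteome-wide by spike-in SILAC chemical proteomics. Changes in the YnF/YnGG incorporation ratio were compared with loss of YnF labeling across concentrations. Points are mean of n=3 ± standard deviation.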

mean in-cell IC50 response (YnF labeling of farnesylated substrates) [1] | Compound | selectivity at the whole proteome level [1] | impact on farnesylation (YnF labeling) ([1]; up to the highest concentration tested (10 µM)) | concentration above which acute cell toxicity was evident (EA.hy926 cells) [µM] | IC50 (FTase) [µM] | concentration of maximum increase in YnGG labeling of KRAS ([2]; KRAS) [nM] | concentration of maximum increase in YnGG labeling of NRAS ([2]; NRAS) [nM] | concentration of maximum increase in YnGG labeling of RRAS2 ([2]; RRAS2) [nM]
micromolar | COC(=O)[C@H](CCSC)NC(=O)c1ccc(NC[C@@H](N)CS)cc1-c1ccccc1 [FTI-277] | excellent selectivity | – | – | – | – | – | –
– | CCCC[C@@H](C)/C=C(C)/C=C(\C)C(=O)NC1=C[C@@](O)(/C=C/C=C/C=C/C(=O)NC2=C(O)CCC2=O)[C@@H]2O[C@@H]2C1=O [Manumycin A] | – | no evidence that Manumycin A impacted farnesylation; also recorded: insensitive | > 10 | 5 | – | – | –
low nanomolar | Cn1cncc1[C@@](N)(c1ccc(Cl)cc1)c1ccc2c(c1)c(-c1cccc(Cl)c1)cc(=O)n2C [Tipifarnib] | excellent selectivity | – | – | – | 10 | 5 | 1
